According to ChEMBL document CHEMBL1177859, “Synthesis and antipsychotic and anticonvulsant activity of some new substituted oxa/thiadiazolylazetidinonyl/thiazolidinonylcarbazoles” (Eur J Med Chem, 2010):

Experiments:
[1] = Toxicity in ip dosed rat; assay type: organism-based; settings: in vivo
Rattus norvegicus [2] = assay: Anticonvulsant activity in rat assessed as protection against maximal electric shock-induced seizures at 40 mg/kg, ip; assay type: functional; settings: route intraperitoneal
Method in brief: (§1)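 Rats dosed i.p.: test agents at 40 mg/kg, with a propylene glycol group at 0.5 mL. Maximal electroshock (MES) seizure test, scored as % seizure protection.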

Rattus norvegicus [3] = assay: Toxicity in rat assessed as time spent on rotarod at 40 mg/kg, ip by rotarod test; assay type: organism-based; parameters: dose 40 mg/kg, route intraperitoneal; settings: in vivo
Method in brief: (§2)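 Rats dosed i.p.: test agents at 40 mg/kg, with a propylene glycol group at 0.5 mL. Rotarod performance test, recorded as mean time in seconds on the rod.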

Rattus norvegicus [4] = assay: Anticonvulsant activity in rat assessed as protection against maximal electric shock-induced seizures at 0.5 mL, ip; assay type: functional; method in brief: as §1
Rattus norvegicus [5] = assay: Toxicity in rat assessed as time spent on rotarod at 0.5 mL, ip by rotarod test; assay type: organism-based; settings: in vivo; method in brief: as §2

SMILES	LD50 [1]	Activity (Rattus norvegicus [2])	Time (Rattus norvegicus [3])	Activity (Rattus norvegicus [4])	Time (Rattus norvegicus [5])
Oc1ccc(/C=N/c2nnc(Cn3c4ccccc4c4ccccc43)s2)c(O)c1	> 1000 mg/kg	50%	108.6 s		
O=C1CSC(c2ccc(O)cc2)N1c1nnc(Cn2c3ccccc3c3ccccc32)s1 (stereo not drawn)	> 1000 mg/kg	60%	100.6 s		
O=C(CCCN1CCC(O)(c2ccc(Cl)cc2)CC1)c1ccc(F)cc1 [HALOPERIDOL]				0%	
O=C1C(Cl)C(c2ccc(O)cc2O)N1c1nnc(Cn2c3ccccc3c3ccccc32)o1 (stereo not drawn)	> 1000 mg/kg	50%	106.4 s		
COc1cc(C2SCC(=O)N2c2nnc(Cn3c4ccccc4c4ccccc43)s2)ccc1O (stereo not drawn)	> 1000 mg/kg	70%	98.8 s		
Oc1ccc(/C=N/c2nnc(Cn3c4ccccc4c4ccccc43)o2)cc1	> 1000 mg/kg	20%	116.4 s		
CN(C)c1ccc(/C=N/c2nnc(Cn3c4ccccc4c4ccccc43)s2)cc1	> 1000 mg/kg	40%	110.2 s		
CN(C)c1ccc(C2SCC(=O)N2c2nnc(Cn3c4ccccc4c4ccccc43)s2)cc1 (stereo not drawn)	> 1000 mg/kg	60%	104 s		
O=C1C(Cl)C(c2ccc(O)cc2O)N1c1nnc(Cn2c3ccccc3c3ccccc32)s1 (stereo not drawn)	> 1000 mg/kg	50%	102.2 s		
Oc1ccc(/C=N/c2nnc(Cn3c4ccccc4c4ccccc43)o2)c(O)c1	> 1000 mg/kg	30%	114.8 s		
CN(C)c1ccc(C2C(Cl)C(=O)N2c2nnc(Cn3c4ccccc4c4ccccc43)o2)cc1 (stereo not drawn)	> 1000 mg/kg	40%	100.2 s		
O=C1C(Cl)C(c2ccccc2Br)N1c1nnc(Cn2c3ccccc3c3ccccc32)o1 (stereo not drawn)	> 1000 mg/kg	60%	98.8 s		
CN(C)c1ccc(C2C(Cl)C(=O)N2c2nnc(Cn3c4ccccc4c4ccccc43)s2)cc1 (stereo not drawn)	> 1000 mg/kg	50%	106 s		
O=C1CSC(c2ccc(O)cc2O)N1c1nnc(Cn2c3ccccc3c3ccccc32)s1 (stereo not drawn)	> 1000 mg/kg	70%	102.2 s		
COc1cc(C2C(Cl)C(=O)N2c2nnc(Cn3c4ccccc4c4ccccc43)s2)ccc1O (stereo not drawn)	> 1000 mg/kg	70%	102.4 s		
O=C1CSC(c2ccc(O)cc2)N1c1nnc(Cn2c3ccccc3c3ccccc32)o1 (stereo not drawn)	> 1000 mg/kg	60%	104.6 s		

SMILES	LD50 [1]	Activity (Rattus norvegicus [2])	Time (Rattus norvegicus [3])	Activity (Rattus norvegicus [4])	Time (Rattus norvegicus [5])
Oc1ccc(/C=N/c2nnc(Cn3c4ccccc4c4ccccc43)s2)cc1	> 1000 mg/kg	40%	108.8 s		
CN(C)c1ccc(/C=N/c2nnc(Cn3c4ccccc4c4ccccc43)o2)cc1	> 1000 mg/kg	20%	114 s		
COc1cc(/C=N/c2nnc(Cn3c4ccccc4c4ccccc43)o2)ccc1O	> 1000 mg/kg	30%	112.2 s		
O=C1C(Cl)C(c2ccc(O)cc2)N1c1nnc(Cn2c3ccccc3c3ccccc32)s1 (stereo not drawn)	> 1000 mg/kg	60%	102 s		
COc1cc(C2SCC(=O)N2c2nnc(Cn3c4ccccc4c4ccccc43)o2)ccc1O (stereo not drawn)	> 1000 mg/kg	70%	102.8 s		
O=C1CSC(c2ccc(O)cc2O)N1c1nnc(Cn2c3ccccc3c3ccccc32)o1 (stereo not drawn)	> 1000 mg/kg	60%	104.4 s		
Brc1ccccc1/C=N/c1nnc(Cn2c3ccccc3c3ccccc32)o1	> 1000 mg/kg	30%	110.8 s		
COc1cc(/C=N/c2nnc(Cn3c4ccccc4c4ccccc43)s2)ccc1O	> 1000 mg/kg	50%	106.8 s		
CN(C)c1ccc(C2SCC(=O)N2c2nnc(Cn3c4ccccc4c4ccccc43)o2)cc1 (stereo not drawn)	> 1000 mg/kg	60%	104.2 s		
CC(O)CO (stereo not drawn) [PROPYLENE GLYCOL]				0%	120 s
COc1cc(C2C(Cl)C(=O)N2c2nnc(Cn3c4ccccc4c4ccccc43)o2)ccc1O (stereo not drawn)	> 1000 mg/kg	50%	102.4 s		
O=C1CSC(c2ccccc2Br)N1c1nnc(Cn2c3ccccc3c3ccccc32)o1 (stereo not drawn)	> 1000 mg/kg	70%	96.6 s		
O=C1CSC(c2ccccc2Br)N1c1nnc(Cn2c3ccccc3c3ccccc32)s1 (stereo not drawn)	> 1600 mg/kg	90%	96 s		
Brc1ccccc1/C=N/c1nnc(Cn2c3ccccc3c3ccccc32)s1	> 1000 mg/kg	60%	106.8 s		
O=C1C(Cl)C(c2ccc(O)cc2)N1c1nnc(Cn2c3ccccc3c3ccccc32)o1 (stereo not drawn)	> 1000 mg/kg	40%	104.6 s		
O=C1C(Cl)C(c2ccccc2Br)N1c1nnc(Cn2c3ccccc3c3ccccc32)s1 (stereo not drawn)	> 1000 mg/kg	80%	98 s		
